Reference: ChEMBL document CHEMBL4177692, “Synthesis and antidepressant activity of a series of arylalkanol and aralkyl piperazine derivatives targeting SSRI/5-HT1A/5-HT7” (Bioorg Med Chem Lett, 2017)

What was measured:
[1] = target: T1, 5-hydroxytryptamine receptor 1A (Homo sapiens) (UniProt P08908); assay: Displacement of [3H]8-OH-DPAT from recombinant human 5-HT1A receptor expressed in HEK293 cell membranes at 10 uM measured after 60 mins by scintillation counting method
T1 sequence (whole entry): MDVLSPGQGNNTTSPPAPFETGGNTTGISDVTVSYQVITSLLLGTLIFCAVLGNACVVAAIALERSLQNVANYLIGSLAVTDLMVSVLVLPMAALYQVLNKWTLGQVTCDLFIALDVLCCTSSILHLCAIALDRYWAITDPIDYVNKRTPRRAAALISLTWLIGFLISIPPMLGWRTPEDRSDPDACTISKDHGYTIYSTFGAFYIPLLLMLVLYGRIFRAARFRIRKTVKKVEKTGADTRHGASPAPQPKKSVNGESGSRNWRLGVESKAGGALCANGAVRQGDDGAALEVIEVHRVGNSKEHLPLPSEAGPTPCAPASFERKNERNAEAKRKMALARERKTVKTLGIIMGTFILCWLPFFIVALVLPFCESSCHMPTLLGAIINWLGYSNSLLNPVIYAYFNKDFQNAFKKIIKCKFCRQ
How it was run: (§1)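 The 5-HT1A assay displaced [3H]-8-OH-DPAT from HEK-293 cell membrane homogenates. The 5-HT7 assay displaced [3H]-LSD from CHO cell membrane homogenates. The SERT assay measured [3H]-5-HT uptake into rat brain synaptosomes.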

[2] = target: T2, 5-hydroxytryptamine receptor 7 (Homo sapiens, UniProt P34969); assay: Displacement of [3H]-LSD from recombinant human 5-HT7 receptor expressed in CHO cell membranes at 10 uM measured after 60 mins by scintillation counting method; how it was run: as §1
T2 sequence (P34969 whole entry): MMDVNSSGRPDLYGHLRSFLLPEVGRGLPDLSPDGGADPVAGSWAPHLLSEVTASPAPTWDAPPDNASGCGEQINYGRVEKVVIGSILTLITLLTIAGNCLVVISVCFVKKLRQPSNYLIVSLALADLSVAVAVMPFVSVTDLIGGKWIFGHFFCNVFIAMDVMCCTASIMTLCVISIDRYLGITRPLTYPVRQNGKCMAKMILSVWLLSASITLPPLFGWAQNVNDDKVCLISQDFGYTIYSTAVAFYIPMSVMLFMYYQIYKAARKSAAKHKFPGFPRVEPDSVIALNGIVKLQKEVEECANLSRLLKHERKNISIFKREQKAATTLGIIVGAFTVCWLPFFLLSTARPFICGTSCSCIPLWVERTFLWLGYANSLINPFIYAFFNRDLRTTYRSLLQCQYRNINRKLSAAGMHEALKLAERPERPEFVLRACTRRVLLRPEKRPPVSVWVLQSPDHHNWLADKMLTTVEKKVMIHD

[3] = target: Sodium-dependent serotonin transporter (Rattus norvegicus) (UniProt P31652); assay: Inhibition of SERT in rat brain synaptosomes assessed as reduction in [3H]-5-HT uptake at 10 uM measured after 15 mins by scintillation counting method relative to control; type: subcellular; how it was run: as §1
Sodium-dependent serotonin transporter (Rattus norvegicus), sequence (P31652 whole entry): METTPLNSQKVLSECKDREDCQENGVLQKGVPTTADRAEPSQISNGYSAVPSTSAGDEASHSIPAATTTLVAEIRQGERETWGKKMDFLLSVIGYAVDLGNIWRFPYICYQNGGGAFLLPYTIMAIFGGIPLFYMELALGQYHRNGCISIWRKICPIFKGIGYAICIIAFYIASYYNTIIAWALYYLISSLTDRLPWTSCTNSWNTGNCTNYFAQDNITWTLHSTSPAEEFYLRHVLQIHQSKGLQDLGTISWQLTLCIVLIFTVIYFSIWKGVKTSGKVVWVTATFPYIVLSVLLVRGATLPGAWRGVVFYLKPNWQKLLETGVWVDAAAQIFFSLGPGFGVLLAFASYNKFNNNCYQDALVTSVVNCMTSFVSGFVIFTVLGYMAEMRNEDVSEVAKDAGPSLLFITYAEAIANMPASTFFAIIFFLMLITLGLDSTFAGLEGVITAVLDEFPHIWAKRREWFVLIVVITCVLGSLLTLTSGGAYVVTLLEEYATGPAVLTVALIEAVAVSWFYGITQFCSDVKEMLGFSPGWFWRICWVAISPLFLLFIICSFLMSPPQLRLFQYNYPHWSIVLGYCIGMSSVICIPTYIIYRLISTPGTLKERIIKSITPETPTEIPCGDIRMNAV

[4] = target: T2, 5-hydroxytryptamine receptor 7; assay: Displacement of [3H]-LSD from recombinant human 5-HT7 receptor expressed in CHO cell membranes measured after 60 mins by scintillation counting method
How it was run: (§2)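 The 5-HT1A assay used [3H]-8-OH-DPAT displacement on HEK-293 membranes. The 5-HT7 assay used [3H]-LSD displacement on CHO membranes. The SERT assay measured [3H]-5-HT uptake into rat brain synaptosomes.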

[5] = target: T3, Sodium-dependent serotonin transporter (Rattus norvegicus, UniProt P31652); assay: Inhibition of SERT in rat brain synaptosomes assessed as reduction in [3H]-5-HT uptake measured after 15 mins by scintillation counting method; type: subcellular; how it was run: as §2
T3 sequence (P31652 whole entry): as above

[6] = target: T4, 5-hydroxytryptamine receptor 1A (Homo sapiens, UniProt P08908); assay: Displacement of [3H]8-OH-DPAT from recombinant human 5-HT1A receptor expressed in HEK293 cell membranes measured after 60 mins by scintillation counting method
T4 sequence (P08908 whole entry): T1 sequence (whole entry)

[7] = Half-life in rat liver microsomes at 1 uM in presence of NADPH regenerating system by LC-MS/MS analysis; type: ADME, microsome
[8] = test system: Mus musculus; assay: Antidepressant-like activity in mouse assessed as reduction in immobility time at 20 mg/kg, po administered once daily for 7 days measured last 4 mins of 6 mins test by forced swim test relative to control; type: functional; set-up: scale not given: the % may be the effect or the level left
How it was run: (§3)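 Mouse forced swim test. Oral dosing once daily for 7 days at 10, 20 or 40 mg/kg/day. […] Read-out is immobility time. Data given as mean ± SEM, n = 10 per group, tested against vehicle at P<0.05 and P<0.01.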

[9] = Clearance in rat liver microsomes at 1 uM measured after 90 mins in presence of NADPH regenerating system by LC-MS/MS analysis; type: ADME, microsome; conditions: read-out: CLH
[10] = target: T4, 5-hydroxytryptamine receptor 1A; assay: Binding affinity to 5-HT1A receptor (unknown origin)
[11] = target: Sodium-dependent serotonin transporter (Homo sapiens, UniProt P31645); assay: Binding affinity to SERT (unknown origin)
Sodium-dependent serotonin transporter (Homo sapiens, UniProt P31645), sequence (P31645 whole entry): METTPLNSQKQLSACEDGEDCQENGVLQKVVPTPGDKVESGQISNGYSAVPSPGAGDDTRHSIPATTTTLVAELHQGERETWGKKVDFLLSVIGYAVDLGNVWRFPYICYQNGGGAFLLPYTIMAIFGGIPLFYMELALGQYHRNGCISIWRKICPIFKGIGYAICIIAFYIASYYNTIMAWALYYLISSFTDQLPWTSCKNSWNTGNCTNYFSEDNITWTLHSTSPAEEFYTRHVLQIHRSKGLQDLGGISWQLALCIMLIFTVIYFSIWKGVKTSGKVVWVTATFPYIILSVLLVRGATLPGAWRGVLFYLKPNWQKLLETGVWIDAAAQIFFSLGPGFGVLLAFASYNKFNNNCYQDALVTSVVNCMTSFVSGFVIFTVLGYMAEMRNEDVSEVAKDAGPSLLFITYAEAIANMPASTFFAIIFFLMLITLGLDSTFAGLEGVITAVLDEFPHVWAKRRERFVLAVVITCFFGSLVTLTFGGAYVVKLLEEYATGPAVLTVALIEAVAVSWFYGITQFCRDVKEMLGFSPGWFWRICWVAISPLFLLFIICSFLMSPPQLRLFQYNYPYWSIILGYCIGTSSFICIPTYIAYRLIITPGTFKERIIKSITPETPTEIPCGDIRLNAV

[12] = test system: Mus musculus; assay: Antidepressant-like activity in mouse assessed as reduction in immobility time at 40 mg/kg, po administered once daily for 7 days measured last 4 mins of 6 mins test by forced swim test relative to control; type: functional; set-up: scale not given: the % may be the effect or the level left; how it was run: as §3
[13] = test system: Mus musculus; assay: Antidepressant-like activity in mouse assessed as reduction in immobility time at 10 mg/kg, po administered once daily for 7 days measured last 4 mins of 6 mins test by forced swim test relative to control; type: functional; set-up: scale not given: the % may be the effect or the level left; how it was run: as §3
[14] = test system: Mus musculus; assay: Antidepressant-like activity in po dosed mouse assessed as reduction in immobility time administered once daily for 7 days measured last 4 mins of 6 mins test by forced swim test; type: functional, organism-based; how it was run: as §3
[15] = target: T3, Sodium-dependent serotonin transporter; assay: Displacement of [3H]-paroxetine from rat cerebral cortex SERT
[16] = target: T5, 5-hydroxytryptamine receptor 1A (Rattus norvegicus, UniProt P19327); assay: Displacement of [3H]8-OH-DPAT from rat cerebral cortex 5-HT1A receptor
T5 sequence (P19327 whole entry): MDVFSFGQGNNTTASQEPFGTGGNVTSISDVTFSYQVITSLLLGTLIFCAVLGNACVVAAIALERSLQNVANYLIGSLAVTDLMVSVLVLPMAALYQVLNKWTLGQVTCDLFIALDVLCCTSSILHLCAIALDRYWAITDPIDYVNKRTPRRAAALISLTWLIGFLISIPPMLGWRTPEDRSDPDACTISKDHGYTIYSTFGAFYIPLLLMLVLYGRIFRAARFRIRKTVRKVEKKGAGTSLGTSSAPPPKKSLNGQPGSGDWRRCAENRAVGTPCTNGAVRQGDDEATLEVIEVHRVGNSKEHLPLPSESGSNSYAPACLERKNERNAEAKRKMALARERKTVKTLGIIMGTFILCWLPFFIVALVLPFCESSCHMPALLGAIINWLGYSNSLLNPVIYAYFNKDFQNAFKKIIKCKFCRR

SMILES	inhibition [1] [%]	inhibition [2] [%]	inhibition [3] [%]	IC50 [5] [nM]	also measured
Cc1ccc(-c2ccccc2N2CCN(CCc3ccc(Cl)c(Cl)c3)CC2)c(C)c1	83.2	93.5	31.5		
Cc1ccc(-c2ccccc2N2CCN(CCc3ccc(Cl)c(Cl)c3)CC2)cc1	99.5	98.1	65.8		
Clc1ccc(CCN2CCN(c3ccccc3-c3ccccc3)CC2)cc1Cl	97.8	101	104	840	Ki [4]: 0.75 nM; Ki [6]: 6.3 nM
Cc1ccc(Sc2ccccc2N2CCNCC2)c(C)c1 [VORTIOXETINE]				2.9	Ki [4]: 26 nM; half-life at 1 µM [7]: 9 min; Activity [8]: 34 - 35%; microsomal CLint at 1 µM [9]: 153 µL/min/mg
COc1ccccc1N1CCN(CCCN2CCOc3ccccc32)CC1					Ki [10]: 1.48 nM; IC50 [11]: 195 nM
COc1ccc2[nH]c([S+]([O-])Cc3ncc(C)c(OC)c3C)nc2c1 (stereo not drawn) [OMEPRAZOLE]					half-life at 1 µM [7]: 8.5 min; microsomal CLint at 1 µM [9]: 163 µL/min/mg
COc1ccccc1N1CCN(CCC(O)c2csc3ccc(F)cc23)CC1 (stereo not drawn)					Ki [15]: 12 nM; Ki [16]: 2.3 nM
Cc1ccc(-c2ccccc2N2CCN(CCc3ccc(Cl)c(Cl)c3)CC2)cc1C	96.8	93.2	17.6		
COc1ccc(-c2ccccc2N2CCN(CCc3ccc(Cl)c(Cl)c3)CC2)cc1	98.7	97.5	66.1		

Continued, in another order:

inhibition [1] [%]	inhibition [2] [%]	inhibition [3] [%]	IC50 [5] [nM]	SMILES	also measured
91.5	69.8	105		OC(CCN1CCN(c2cccc(-c3ccccc3)c2)CC1)c1ccc(Cl)c(Cl)c1 (stereo not drawn)	
99.7	96.4	97.2	880	Fc1cccc(-c2ccccc2N2CCN(CCc3ccc(Cl)c(Cl)c3)CC2)c1	
99.9	101	89		CSc1ccccc1N1CCN(CCC(O)c2ccc(Cl)c(Cl)c2)CC1 (stereo not drawn)	
98.9	102	98.9	590	OC(CCN1CCN(c2ccccc2-c2ccccc2)CC1)c1ccc(Cl)c(Cl)c1 (stereo not drawn)	
99.4	102	84.9		Oc1ccccc1N1CCN(CCC(O)c2ccc(Cl)c(Cl)c2)CC1 (stereo not drawn)	
99.3	101	88.8		COc1ccccc1N1CCN(CCC(O)c2ccc(Cl)c(Cl)c2)CC1 (stereo not drawn)	
98.4	94.7	72.3		Cc1cccc(-c2ccccc2N2CCN(CCc3ccc(Cl)c(Cl)c3)CC2)c1	
98.7	96	102	100	Clc1ccc(CCN2CCN(c3nsc4ccccc34)CC2)cc1Cl	Ki [4]: 12 nM; half-life at 1 µM [7]: 5.3 min; Activity [12]: 45%; Ki [6]: 0.84 nM; Activity [8]: 21%; microsomal CLint at 1 µM [9]: 262 µL/min/mg; Activity [13]: 17%; Activity [14]: Dose-dependent effect
93.9	97.3	61.6		Cc1ccccc1-c1ccccc1N1CCN(CCc2ccc(Cl)c(Cl)c2)CC1	
98.8	96.7	92.1	950	Fc1ccc(-c2ccccc2N2CCN(CCc3ccc(Cl)c(Cl)c3)CC2)cc1	
98.5	99.8	112	340	OC(CN1CCN(c2ccccc2)CC1)c1ccc(Cl)c(Cl)c1 (stereo not drawn)	Ki [4]: 3.2 nM; half-life at 1 µM [7]: 6.1 min; Activity [12]: 30%; Ki [6]: 2.4 nM; Activity [8]: 26%; microsomal CLint at 1 µM [9]: 226 µL/min/mg; Activity [13]: 16%; Activity [14]: Dose-dependent effect
